Experimental findings from ChEMBL document CHEMBL4513216, “Probing the Open Global Health Chemical Diversity Library for Multistage-Active Starting Points for Next-Generation Antimalarials” (ACS Infect Dis, 2020) are described below.

The data set can be described thus: Toxicity liver stage against HepG2, at 10uM. The settings on record: human, HepG2-A16-CD81EGFP cells; read-out: INHIBITION
Details: test concentration 10 uM, cell line HepG2-A16-CD81EGFP. The class given is cell-based. The procedure, abridged:
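Uninfected HepG2-A16-CD81EGFP cells, 3 × 10^3 per well, 1536-well, plated on prespotted compound at 10 μM final, parasite-free screening media added to match infected plates; puromycin 10 μM positive, DMSO 0.5% negative; run in parallel with 48 h PbLuc assay at 37 °C, 5% CO2; viability by CellTiter-Glo luminescence, normalized to controls.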
For the compound `CN(Cc1ccccc1)C(=O)CN1CCOC(Cn2cncn2)C1` (stereo unspecified), the cytotoxicity at 10 µM is -3.66%.

As to `CC(Cn1cccn1)NC(=O)NCc1ccc(OC2CCCC2)nc1` (stereo unspecified), the cytotoxicity at 10 µM was -12.9%.

Take `c1cc2c(cc1OC[C@@H]1CCCN3CCCC[C@H]13)OCCO2`: the cytotoxicity at 10 µM was -2.48%. `COc1cccc(C(=O)N2C[C@@H](CN(C)CCO)[C@@H](CO)C2)c1C`: the cytotoxicity at 10 µM is -4.17%. Take `CN(Cc1ccc(C#N)cc1)CC1CCS(=O)(=O)C1` (stereo unspecified): the cytotoxicity at 10 µM was -5.78%. Take `CCOc1cc(C(=O)N2CCN(CC)CC2)cc2occc12`: the cytotoxicity at 10 µM was found to be 4.37%. In the case of `COc1cc(F)ccc1NC(=O)NCCNC(=O)OC(C)(C)C`, the cytotoxicity at 10 µM is -3.97%. Under `CC1CCN(S(=O)(=O)NC2CCCCNC2=O)CC1` (stereo unspecified) stands 14%; under `COc1ccccc1CC(=O)N1CCC(NCc2cc[nH]c2)CC1`, 0.593%; under `Cc1cc(Br)ccc1C(=O)Nc1c(C(N)=O)n[nH]c1C`, -2.58%.

With `CC(C)=CCN1CCN(S(=O)(=O)c2cn(C)cn2)[C@H]2CS(=O)(=O)C[C@H]21`, the cytotoxicity at 10 µM was determined as 0.634%. Under `CCNc1nc2c(s1)C(=O)CN(C(=O)NCCc1ccccc1)C2` stands 3.3%; under `Cc1cc(C)c2nc(CN3CCC(N4CCOC4=O)CC3)cc(O)c2c1`, -0.213%. `Cc1nc(CN2CCN(C(=O)c3cc(C4CC4)on3)CC2)cs1`: the cytotoxicity at 10 µM turned out to be 2.21%.

`Cc1cn2c(n1)CCC(NC(=O)CCOc1ccccc1F)C2` (stereo unspecified): the cytotoxicity at 10 µM is 5.27%. With `Cc1ccc(C2CSCCN2C(=O)c2ccoc2C)o1` (stereo unspecified), the cytotoxicity at 10 µM is 13.8%. Under `O=C(NCCCn1ccnc1)Nc1ccn(CCc2ccccn2)n1` stands -0.386%; under `O=c1[nH]c2cn(-c3ccccc3)c(=O)n2[nH]1`, -11.5%; under `CC1c2cc(F)ccc2CCN1CCS(=O)(=O)C(C)C` (stereo unspecified), 2.72%. With `Cc1nc(CN2CCCC(NCc3ccc(C(N)=O)cc3)C2)no1` (stereo unspecified), the cytotoxicity at 10 µM was -9.47%.

Regarding `Cn1ccnc1CN(CCO)C(=O)C1CCN(C(=O)C2CC2)CC1`, the cytotoxicity at 10 µM was found to be 2.55%.

On to `O=C(NC1CC1)c1ccc(SCc2cscn2)cc1`, for which the cytotoxicity at 10 µM stood at 1.26%. On to `O=C(CCCN1CCCCC1)N1CCN(C(=O)c2nc[nH]n2)CC1`, for which the cytotoxicity at 10 µM amounted to 7.81%. With `O=C(CCC(=O)Nc1nnc(C2CCCCC2)s1)NCC1CCCO1` (stereo unspecified), the cytotoxicity at 10 µM is -7.7%. For `CCc1nc2ccccc2c(=O)n1CC1(O)CCN(C(=O)C(C)C)CC1`, the cytotoxicity at 10 µM is -24.3%. Under `COc1ccc(CCN(C)C2CCCN(Cc3noc(C)n3)C2)cc1` (stereo unspecified) stands -4.59%. For `CC(Nc1ccn(CCS(C)(=O)=O)n1)c1ccc(C#N)cc1` (stereo unspecified), the cytotoxicity at 10 µM is 8.64%.

Turning to `O=C1OC2(CCN(C3CCCOC3)CC2)CN1CCc1ccccc1` (stereo unspecified), the cytotoxicity at 10 µM is -17.5%. Consider `COc1cccc(S(=O)(=O)CCNC2CCc3ncnn3C2)c1` (stereo unspecified), for which the cytotoxicity at 10 µM was found to be 2.53%. In the case of `Cc1nccc([C@H]2C[C@@H]3CCN(S(=O)(=O)C4CC4)C[C@H]3O2)n1` it was -2.3%; in that of `COC1CCN(C(=O)NCC(N)=O)CC(=O)N(C)c2ccccc21` (stereo unspecified), 4.79%. As for `Fc1ccc(Cc2cnc(C3CCCN3)cn2)cc1` (stereo unspecified), the cytotoxicity at 10 µM was -9.77%. For `CCC1C=CCN1C(=O)c1cc(COc2ccccc2OC)[nH]n1` (stereo unspecified), the cytotoxicity at 10 µM came to 2.93%. In the case of `Cc1cc(NCCc2c[nH]cn2)nc(-c2cccnc2)n1` it was 2.49%. In the case of `O=C(NCCCO)C1(N2CCCCC2)Cc2ccccc2C1` it was -3.07%. Under `CCN(Cc1ccncc1)CC1(O)CCN(C(=O)c2cnn(C)c2)C1` (stereo unspecified) stands -26.9%; under `Clc1ccccc1CN1CCc2nc(C3CCCCN3)ncc2C1` (stereo unspecified), -3.12%; under `CCn1nc(C)c(CNC(=O)NCC(C)(O)c2ccc(C)o2)c1C` (stereo unspecified), 10.5%.

For `CC(CO)NC(=O)c1ccc2[nH]/c(=N\S(C)(=O)=O)sc2c1` (stereo unspecified), the cytotoxicity at 10 µM is -3.24%. In the case of `Cc1ccn(CCNC(=O)C2(C)CC(c3ccccc3)=NO2)n1` (stereo unspecified) it was 8.46%; in that of `COc1ccc(C2CNCCN2C(=O)c2cccc3ncccc23)cc1` (stereo unspecified), -8.73%; in that of `CN(C)C(C(=O)NCC1(O)CCCCC1)c1c(F)cccc1F` (stereo unspecified), -5.52%. Under `CN(CCn1cccn1)S(=O)(=O)c1ccc(C#N)cc1` stands -4.81%. Under `Cc1cc(C)n2c(CCCNS(=O)(=O)c3ccccc3)nnc2n1` stands 1.18%; under `CC(C)NC(=O)N1CCC2(CC1)CCn1c(C3CC3)cnc12`, 2.04%. For `COCCN(C)CC(=O)N1C[C@@H]2CC[C@H]1CN(C(=O)c1ccncc1)C2`, the cytotoxicity at 10 µM was -0.908%. Under `Cc1ccc(CNC(=O)NCc2cccnc2N(C)C)s1` stands -4.15%; under `CCN(C)S(=O)(=O)NCC1CCN(Cc2ccccc2F)C1` (stereo unspecified), -2.48%; under `CCCOc1cc(CNC(=O)Nc2cccc(C(C)=O)c2)ccn1`, -1%. Under `CC(C)(C)NC(=O)Cn1cc(C(N)=O)c(-c2ccccc2)n1` stands -12.8%. As to `Cc1cnn(C2CCCN(C(=O)CCCNc3ncccn3)C2)c1` (stereo unspecified), the cytotoxicity at 10 µM was -3.27%. In the case of `O=C(O)[C@@H]1CN(C(=O)CCc2ccccn2)C[C@H]1c1ccccc1` it was 7.96%. Consider `Cc1ccnn1CC(=O)N1CCN(C2CCc3ccccc3C2)CC1` (stereo unspecified), for which the cytotoxicity at 10 µM is -131%. Under `O=C(c1ccncc1F)N1Cc2nc(COCC3CC3)oc2C1` stands -99.9%. Under `CC(=O)N1C[C@H](NS(=O)(=O)Cc2cccc(Cl)c2)[C@@H](C(C)C)C1` stands -1.73%; under `CN(C)Cc1ccnc(NS(=O)(=O)CCc2ccccc2)c1`, -3.09%. `Cc1nc(NCc2nncn2C2CC2)c2c(CC(C)C)csc2n1`: the cytotoxicity at 10 µM was -5.57%. In the case of `COCCc1noc(Cn2c(=O)[nH]c3ccccc32)n1` it was -2.03%; in that of `c1cnn(CC2CN(Cc3csc(-c4ccsc4)n3)CCO2)c1` (stereo unspecified), 3.23%; in that of `CNC(=O)C1CN(Cc2ccc(C#N)cc2F)c2ccccc2O1` (stereo unspecified), 9.44%. Under `CC1(C(=O)N2CCOCC2)CN(Cc2cccnc2)CCO1` (stereo unspecified) stands -9%; under `CCN(CC1CN(Cc2nc(C3CC3)no2)CCO1)c1cccnn1` (stereo unspecified), 14.9%; under `Cc1nc(N2CCCC2)nc2c1CCN(C(=O)NC(C)C)CC2`, 2.93%.

Consider `Cc1noc(C)c1CN1CC[C@@H](OCC2CC2)[C@@H](Cc2ccccc2)C1`, for which the cytotoxicity at 10 µM turned out to be 11.5%. Regarding `CC(=O)N(C)CC(=O)NC1(c2ccc(F)cc2)CCCC1`, the cytotoxicity at 10 µM turned out to be 0.747%.

`CCc1cnc(NCc2nc(CSC)no2)nc1`: the cytotoxicity at 10 µM came out at 7.15%. As to `CCCN1Cc2ccccc2NC(=O)C12CCNC2` (stereo unspecified), the cytotoxicity at 10 µM is 5.92%. In the case of `CN(C)C(=O)c1cccnc1-c1ccc2c(c1)OCCO2` it was 5.73%; in that of `Cc1ccc(NS(=O)(=O)C=c2[nH]c(=O)n3cccc3c2=O)cc1`, -10.7%; in that of `CC(C)C(=O)N1CCC(c2nc3ccccn3c2NC(C)(C)C)CC1`, 5.86%.

Regarding `OC(CN1CCCc2cc(OC(F)F)ccc21)Cn1cccn1` (stereo unspecified), the cytotoxicity at 10 µM was 6.85%. Under `O=C(NC1CCCC1)c1ccc(C2CCCNC2)nc1` (stereo unspecified) stands -13.7%; under `N#CCCN(Cc1ccco1)C(=O)c1ccc(OCC2CC2)cc1`, -5.87%; under `CN(CC(C)(C)O)C(=O)Nc1ccc(F)c(-n2cccc2)c1`, -9.3%. Under `O=C1CC(C(=O)Nc2nnc(-c3cccs3)[nH]2)c2ccccc2N1` (stereo unspecified) stands -0.921%. Consider `O=C(C1COCCO1)N1CCN(Cc2ccc3c(c2)CCO3)CC1` (stereo unspecified), for which the cytotoxicity at 10 µM is -5.99%. In the case of `O=C(C1CC1)N1CCC(c2nc(O)c3c(n2)CN(C2CCCC2)CC3)C1` (stereo unspecified) it was -24.1%; in that of `COc1ccc2cc(CN(C)CCN3CCCCC3=O)c(=O)[nH]c2c1`, 0.363%.

Take `CCc1nc(CN2CCN(C(=O)COCc3ccccc3)CC2)no1`: the cytotoxicity at 10 µM was 2.41%. In the case of `Cc1cccc(C(=O)N2C[C@@H]3CCN(c4cccnc4)C[C@@H]3C2)c1` it was 3.76%.

Regarding `O=C(c1ccsc1)N1C[C@H]2CCC[C@@]2(COCc2cccnc2)C1`, the cytotoxicity at 10 µM was -2.86%. Under `CC(c1cccnc1)N(C)Cc1cc2cc3c(cc2[nH]c1=O)OCO3` (stereo unspecified) stands 9.27%. Take `CN(Cc1cnccn1)S(=O)(=O)c1ccc(C(F)(F)F)nc1`: the cytotoxicity at 10 µM was -9.77%. Turning to `COc1ccc(CN2CCC3(CCN(c4cccnc4)C3=O)C2)cc1` (stereo unspecified), the cytotoxicity at 10 µM is 5.16%. For the compound `CN1CCN([C@@H]2CN(C(=O)c3cc4cccc(F)c4[nH]3)C[C@H]2O)CC1`, the cytotoxicity at 10 µM was -6.81%. Take `CCCC(C)(C)NC(=O)c1cnc(CC)s1`: the cytotoxicity at 10 µM turned out to be 10.2%.

For the compound `COc1cc(C)ccc1OCC(=O)NS(=O)(=O)c1cc(F)ccc1F`, the cytotoxicity at 10 µM is 2.15%. As for `Cc1cccnc1CCNCC1(O)CCCN(CC2CCCCC2)C1=O` (stereo unspecified), the cytotoxicity at 10 µM is -203%. Regarding `Cn1cc(CCCNC(=O)NCC(O)c2ccsc2)cn1` (stereo unspecified), the cytotoxicity at 10 µM is -5.4%. Regarding `CCOCCCNC(=O)Cc1cccs1`, the cytotoxicity at 10 µM is -10.2%. In the case of `O=C(COc1coc(CN2CCCCC2)cc1=O)NCc1ccccc1` it was -7.25%; in that of `Cc1ccc(NC(=O)Nc2cnc(N3CCN(C)CC3)nc2)cc1`, -15.4%. Take `CS(=O)(=O)CCNC(=O)N1CC2(CCCC2)c2ccccc21`: the cytotoxicity at 10 µM is 0.883%.

`Cn1cc(CN2CCCC23CCN(C(=O)c2ccncc2)CC3)cn1`: the cytotoxicity at 10 µM is -3.51%. `CCc1nc2c(NCC3COc4cc(OC)ccc4C3)ncnc2o1` (stereo unspecified): the cytotoxicity at 10 µM was determined as 40.9%. Take `Cc1cccc(Cn2c(=O)[nH]c3csnc3c2=O)c1`: the cytotoxicity at 10 µM came to 3.46%.
